From PubChem
An excerpt weighted towards active compounds, which were near 1.3% of everything screened.
GRK2 inh = inhibitors of human GRK2 displacing RNA aptamer; P25098; bead flow cytometry, FAM-aptamer displacement from GRK2; inhibition of aptamer binding, % at 10 µM; hit rate 0.59% among 330,000; AID 488847;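 active means inhibition of aptamer binding above 40%, roughly 3 SD of noise, on plates passing a quality check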;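 further: median bead fluorescence of bound FAM aptamer so fluorescent compounds give negative values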
proCasp7 act = counter-screen for procaspase-3 activators: activators of human procaspase-7. P55210. recombinant procaspase-7, Ac-DEVD-pNA absorbance 405 nm; D23A/D198A/D206A triple mutant, cannot self-cleave; scale: DMSO 0, 5 µM enzyme 100. activation, % at 8.5 µM. hit rate 0.093% among 330,000. AID 463210;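 active means percent activation above the screen-wide mean plus 3 SD, cut at about 25% in these data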
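Assay system: Uncleavable procaspase-7 mutant enzyme | Input: 2 µM procaspase-7 mutant as dispensed | Timing: 1 h compound preincubation, 2 h substrate cleavage, 25 °C | Repeats: One well per compound | Control set: DMSO wells as 0%, DMSO with 5 µM added PC-7 as 100% | Technique: Epi-absorbance of released pNA at 405 nm, two timepoints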
Hep lipid drop = hepatic lipid droplet formation modulation. inhibition, % at 6.5 µM. AID 1656. AML12 mouse hepatocytes, oleate lipid droplets, BODIPY imaging. hit rate 0.4% among 240,000;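 active means lipid droplet intensity inhibited by at least 50%, with more than 500 cells counted; inconclusive means wells with under 300 cells, treated as cytotoxic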
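Assay system: AML12 hepatocytes (mouse) / Also added: 100 µM oleic acid challenge / Times: overnight treatment with compound plus oleate / Detection: high-content imaging of BODIPY-stained droplets and DAPI nuclei / Evaluation: % inhibition of lipid droplet signal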
VLA-4 inh = inhibition in a human VLA-4 binding assay; hit rate 0.2% among 330,000; inhibition, % (about 7 µM as worked out from the volumes in the protocol); VLA-4 expressing cells, ligand binding flow cytometry; P13612; in the data active means inhibition above about 50%
proCasp3 act = activates human procaspase-3. hit rate 0.11% among 330,000. recombinant procaspase-3 D3A, Ac-DEVD-pNA absorbance 405 nm. activation, % at 8.5 µM. AID 463141;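 active means activation above the mean of all tested compounds plus 3 SD, cut at about 21% in these data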;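 further: 0% = DMSO alone and 100% = DMSO wells spiked with extra 5 µM PC-3 D3A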
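material = Procaspase-3 D3A mutant | probe or stimulus = Ac-DEVD-pNA | compound = single dose, 8.5 µM nominal compound, 0.8% DMSO | timing = 1 h preincubation, 2 h reaction | measured by = 405 nm absorbance of p-nitroaniline, reads at 0 and 120 min | benchmarks = DMSO-only low control, 5 µM PC-3 D3A high control | repeats = singlicate, each compound tested once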
GASC-1 inh = blocks human GASC-1 demethylase activity; Q9H3R0; GST-JMJD2C(1-420) H3K9me3 demethylation, DELFIA europium; inhibition, % at 2.35 µM; hit rate 0.069% among 330,000; AID 2099;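 active means more than half of a compound's replicate wells show inhibition beyond 50%, single wells judged on their own value; inconclusive means some, but no more than half, of replicates pass 50% inhibition; inactive means no replicate passes 50% inhibition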;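 further: signal counts dimethyl H3K9 product captured on neutravidin plate; 0% = median of DMSO wells and 100% = 0.3 times that DMSO median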
Lipid drop inh = hepatic lipid droplet formation inhibition, confirmed. shares compounds with Hep lipid drop. AID 463183. hit rate 65% among 870. AML12 mouse hepatocytes, BODIPY lipid droplet imaging; droplets induced with 100 µM oleic acid. inhibition, % at 5.2 µM;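 active means inhibition of lipid droplet metric at least 50%, with more than 300 cells in each of four replicates; inconclusive means wells under 300 cells, flagged as toxic or low count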;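 further: plate controls were DMSO with oleic acid for no effect and 5 µM Triacsin-C for full effect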
AML12 cytotox = counter-screen for cytotoxicity in AML12 mouse hepatocytes; shares compounds with Hep lipid drop; DAPI nuclear morphology cytotoxicity imaging; stronger effect = higher value; cells fed 100 µM oleate overnight; z-score at 5 µM; hit rate 3% among 870; AID 463200; in the data active means z-score above about 6.3;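 further: compound exposure lasted overnight at 37 °C before fixation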
AML12 tox conf = AML12 hepatocyte cytotoxicity, confirmed | shares compounds with Hep lipid drop | AML12 mouse hepatocyte viability, ATP luminescence; cells loaded with 100 µM oleic acid | cytotoxicity, % at 50 µM | 530 tested, under 10 active;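 active means cytotoxicity above 50% in each of four replicates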;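 further: compound exposure lasted overnight at 37 °C before the ATP read; 0% = DMSO-treated cells and 100% = wells with no cells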
* marks the source's active call; other numbers are inactive results; i = inactive; u = inconclusive; x = no result shown.

SMILES	GRK2 inh	proCasp7 act	Hep lipid drop	VLA-4 inh	proCasp3 act	GASC-1 inh	Lipid drop inh	AML12 cytotox	AML12 tox conf
CCC1=NN=C(c2ccc(F)cc2)C(c2c[nH]c3ccccc23)N1O (stereo unspecified)	0	-3	65*	3	-3	4	30	-0.89	x
CCCN(CCC)c1ccc(CC(=O)NC(C)Cc2ccccc2)cc1 (stereo unspecified)	0	-3	101*	-4	0	-6	109*	-0.95	3
COc1ccc(OCC(=O)Nc2ccc(NC(=O)c3cccs3)cc2)cc1	2	6	-12	-16	1	8	x	x	x
CCN1C(=O)c2ccccc2Sc2ccc(C(=O)NCCC(C)C)cc21	0	0	95*	11	1	-26	98*	0.8	x
Cc1ccc(C(=O)Nc2c3c(nn2-c2ccccc2)CS(=O)(=O)C3)cc1C	1	0	0	8	1	-1	x	x	x
COc1ccc(C(=O)O/N=C(\N)c2ccccn2)cc1	2	9	66*	-4	-4	3	20	-0.24	x
C=CC[C@H](CC(=O)OC(C)(C)C)C(=O)OC[C@@H]1CCCN1C(=O)[C@@H](CC=C)CC(=O)N[C@H](CO)Cc1ccccc1	0	3	x	-13	6	-10	x	x	x
CCOc1ccc(CCNC(=O)CCC(=O)N2CCOc3ccc(C)cc32)cc1OCC	2	1	80*	24	4	22	112*	-1.1	16
COc1cccc(CNC(=O)CCCn2nc(C)c3c(C)n(-c4ccc(C)cc4)nc3c2=O)c1OC	0	-2	10	11	-3	0	x	x	x
Cc1ccc([N+](=O)[O-])cc1NC(=O)C(C)Sc1nnc(C)n1CC1CCCO1 (stereo unspecified)	1	5	60*	13	0	-58	18	-0.28	x
COc1ccccc1Nc1nnc(SCC(=O)Nc2nc(-c3ccc(F)cc3)cs2)s1	0	1	68*	-2	-3	0	45	0.44	x
CCC(Sc1nc2ccsc2c(=O)n1-c1ccc(Cl)c(C)c1)C(=O)NCc1ccco1 (stereo unspecified)	1	6	54*	15	-5	15	64*	0.076	x
COc1ccc(C(=S)N2CCOCC2)cc1OC(=O)c1ccc(C)cc1	1	14	5	5	-2	-28	x	x	x
O=C(c1nn2c(C(F)(F)F)cc(-c3cccs3)nc2c1Br)N1CCCc2ccccc21	2	-5	60*	30	-8	2	101*	-1.2	27
CCn1c(O)c(N=NC(=O)CNc2cccc(C)c2)c2ccccc21	1	4	-4	-2	-8	4	x	x	x
CCC(=O)Nc1cccc(C2=NOC3(C2)C[C@@H](C(N)=O)N(C(=O)C2(C)CC2)C3)c1 (stereo partly specified)	2	-1	-3	20	-3	10	x	x	x
Cc1snc(SCc2cccc(Cl)c2)c1C#N	0	9	1	12	6	1	x	x	x
Cc1ccccc1N1CCN(C(=S)c2ccc(-c3ccc([N+](=O)[O-])cc3)o2)CC1	17	-6	86*	22	-11	x	69*	-0.28	x
CCC(C)(C)NC(=O)C(c1ccc(C)cc1)N(CC1CCCO1)C(=O)CCC(=O)Nc1ccccn1 (stereo unspecified)	2	-4	61*	-7	1	6	51	-0.15	x
O=C(O)c1ccc2c3c(cccc13)C(=O)N(c1ccccc1)C2=O	40	7	9	-2	-10	11	x	x	x
Cc1cccc(C)c1NC(=O)CN(C)C(=O)c1ccc(COc2ccccc2)cc1	1	-2	14	20	6	7	x	x	x
CCN1C(=O)/C(=C/C=C2/Sc3ccc4ccccc4c3N2CCO)SC1=S	3	-26	77*	i	-20	-8	19	-0.31	x
Cn1c(N2CCN(C(=O)Nc3ccc(F)cc3)CC2)nc2ccccc21	3	7	27	30	5	8	x	x	x
CCOc1ccc(CN(C)C(=O)CNC(=O)c2ccc3ccccc3c2)cc1OC	1	-1	88*	17	-4	3	107*	-0.23	21
CC(C)CC1NC(=O)c2ccccc2-n2c1nc1ccccc1c2=O (stereo unspecified)	1	-2	x	12	2	10	x	x	x
SMILES	GRK2 inh	proCasp7 act	Hep lipid drop	VLA-4 inh	proCasp3 act	GASC-1 inh	Lipid drop inh	AML12 cytotox	AML12 tox conf
CCOc1ccc(-c2csc(NNC3=NCCCCC3)n2)cc1	0	-12	84*	20	-23	3	111*	-0.65	15
CCCOc1ccc(C(=O)OCC(=O)NCCc2ccc(OCC)c(OCC)c2)cc1OC	0	11	88*	9	9	12	110*	-0.66	8
CCCCCCCNC(=O)C1(CC2CC(c3ccc(Cl)cc3)=NO2)CCN(C(=O)c2cc(OCC)c(OCC)c(OCC)c2)CC1 (stereo unspecified)	3	6	50*	13	10	-6	90*	-1.7	-3
Cc1cc(C)n2nc(C(=O)N3CCCC(Nc4ccc(C(C)C)cc4)C3)cc2n1 (stereo unspecified)	4	-3	-2	8	1	0	x	x	x
Cc1ccc(-n2nc3c(=O)n(CC(=O)NC4CCCCC4)nc(C)c3c2C)cc1	0	1	57*	15	-5	-7	88*	-0.23	17
CCOc1ccc(CCNC(=O)COC(=O)/C=C/c2ccc(OC(F)F)c(OC)c2)cc1OCC	0	10	x	31	4	13	x	x	x
COc1ccc2c(c1)c(CC(=O)Nc1ccccc1OC)c(C)n2C(=O)c1ccc(Cl)cc1	0	2	67*	6	4	3	-75	7.9	x
CCOc1ccc(CCNC(=O)C2CCN(S(=O)(=O)CC)CC2)cc1OCC	0	-4	x	-2	3	-2	x	x	x
Nc1c(C(=O)C2CC2)sc2nc3c(cc12)CCC3	0	-23	0	-10	-25	-13	x	x	x
COC(=O)[C@@H]1C[C@@]2(O)[C@H](O)[C@H](O)[C@H](O)C[C@H]2N1Cc1cc(F)ccc1F	0	-5	50*	2	-6	13	19	-0.47	x
COc1ccc(/C=C(\NC(=O)c2ccc(OC)cc2)C(=O)Nc2ccc(C(=O)O)cc2)cc1	1	x	0	26	x	-3	x	x	x
